Source: ChEMBL document CHEMBL1132860 (Bioorg Med Chem Lett, 2000)

Assays:
[1] = system: Rattus norvegicus; test: Inhibition of Xylazine (15 mg/kg i.v.) induced loss of righting reflex in rats following i.v. administration.; type: functional; design: unit not given here
[2] = system: Rattus norvegicus; test: Inhibition of clonidine (0.04 mg/kg) induced anti diarrhoeal effects in rats following s.c. administration.; type: functional; design: unit not given here
[3] = molecular target: T1, Alpha-2C adrenergic receptor (Homo sapiens, UniProt P18825); test: biochemical; type: cell-based, CHO
T1 sequence (P18825 whole entry): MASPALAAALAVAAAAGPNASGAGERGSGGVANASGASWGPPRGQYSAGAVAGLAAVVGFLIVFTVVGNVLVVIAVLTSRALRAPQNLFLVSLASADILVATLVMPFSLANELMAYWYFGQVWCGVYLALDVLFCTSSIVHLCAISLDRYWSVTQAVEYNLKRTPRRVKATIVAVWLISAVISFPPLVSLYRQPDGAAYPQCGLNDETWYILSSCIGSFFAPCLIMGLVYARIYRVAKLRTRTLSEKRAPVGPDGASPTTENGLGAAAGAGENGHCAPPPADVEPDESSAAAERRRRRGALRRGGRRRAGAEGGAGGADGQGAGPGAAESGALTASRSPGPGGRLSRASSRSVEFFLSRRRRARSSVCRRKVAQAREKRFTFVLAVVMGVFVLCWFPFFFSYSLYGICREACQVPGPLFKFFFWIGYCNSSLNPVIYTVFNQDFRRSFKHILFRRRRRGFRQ

[4] = molecular target: T2, Alpha-1A adrenergic receptor (Homo sapiens, UniProt P35348); test: Binding affinity at human Alpha-1A adrenergic receptor in CHO cells uby [3H]prazosin (0.25 nM) displacement.; type: cell-based
T2 sequence (P35348 whole entry): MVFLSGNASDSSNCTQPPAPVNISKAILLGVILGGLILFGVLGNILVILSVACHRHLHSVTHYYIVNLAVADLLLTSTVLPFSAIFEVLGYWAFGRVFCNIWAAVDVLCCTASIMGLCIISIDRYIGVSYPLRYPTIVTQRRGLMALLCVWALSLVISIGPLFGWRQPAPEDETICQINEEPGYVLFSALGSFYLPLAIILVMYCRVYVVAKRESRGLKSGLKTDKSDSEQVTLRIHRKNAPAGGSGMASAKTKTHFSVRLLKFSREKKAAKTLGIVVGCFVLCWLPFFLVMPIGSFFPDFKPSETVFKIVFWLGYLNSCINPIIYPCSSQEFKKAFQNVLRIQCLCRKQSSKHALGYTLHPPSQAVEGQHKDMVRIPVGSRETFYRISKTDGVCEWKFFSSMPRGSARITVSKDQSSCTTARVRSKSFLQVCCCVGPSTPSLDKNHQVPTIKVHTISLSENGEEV

[5] = molecular target: T3, Alpha-2B adrenergic receptor (Homo sapiens, UniProt P18089); test: Binding affinity at human Alpha-2B adrenergic receptor in CHO cells by [3H]rauwolscine (1 nM) displacement.; type: cell-based
T3 sequence (P18089 whole entry): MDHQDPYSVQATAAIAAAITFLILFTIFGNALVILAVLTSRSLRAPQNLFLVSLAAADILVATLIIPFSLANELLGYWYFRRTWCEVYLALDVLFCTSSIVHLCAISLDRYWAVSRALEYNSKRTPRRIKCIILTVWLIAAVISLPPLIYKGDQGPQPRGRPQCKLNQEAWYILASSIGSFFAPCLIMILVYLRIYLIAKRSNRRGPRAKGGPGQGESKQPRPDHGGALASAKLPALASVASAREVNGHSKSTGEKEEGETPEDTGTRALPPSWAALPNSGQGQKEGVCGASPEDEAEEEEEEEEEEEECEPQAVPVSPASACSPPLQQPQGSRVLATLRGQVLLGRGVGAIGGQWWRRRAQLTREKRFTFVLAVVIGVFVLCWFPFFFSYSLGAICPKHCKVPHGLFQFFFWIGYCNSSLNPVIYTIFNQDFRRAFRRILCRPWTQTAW

[6] = molecular target: T4, Alpha-2A adrenergic receptor (Homo sapiens, UniProt P08913); test: Binding affinity at human Alpha-2A adrenergic receptor in CHO cells by [3H]rauwolscine (1 nM) displacement.; type: cell-based
T4 sequence (P08913 whole entry): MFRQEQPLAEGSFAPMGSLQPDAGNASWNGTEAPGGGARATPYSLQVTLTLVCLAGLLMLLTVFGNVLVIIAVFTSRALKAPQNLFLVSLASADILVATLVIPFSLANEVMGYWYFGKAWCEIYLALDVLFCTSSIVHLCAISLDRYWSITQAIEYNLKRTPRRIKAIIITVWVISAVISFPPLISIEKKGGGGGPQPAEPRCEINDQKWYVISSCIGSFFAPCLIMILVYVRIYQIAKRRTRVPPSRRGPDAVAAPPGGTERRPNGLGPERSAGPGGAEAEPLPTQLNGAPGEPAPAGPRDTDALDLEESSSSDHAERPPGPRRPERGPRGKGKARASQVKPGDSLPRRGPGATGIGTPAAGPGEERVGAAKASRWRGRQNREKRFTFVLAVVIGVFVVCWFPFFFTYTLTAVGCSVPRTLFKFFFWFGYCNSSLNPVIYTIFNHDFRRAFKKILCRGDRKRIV
Procedure, shortened: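 Membranes from CHO cells stably expressing the human receptor, with 1 nM [3H]rauwolscine as radioligand. Nonspecific binding was defined with 1 μM oxymethazoline. Compounds were tested over 10^-5 to 10^-11. Inhibition curves were fitted as sigmoids by non-linear regression using polynomials, and pIC50 (−log IC50) was read from the curves.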

| IC50 [3] | IC50 [4] | IC50 [5] | IC50 [6] | SMILES | Activity [1] | Activity [2] |
| --- | --- | --- | --- | --- | --- | --- |
| 1.7 nM | 347 nM | 2.57 nM | 0.55 nM | Cc1nc2ccccn2c(=O)c1CCN1CCc2oc3ccccc3c2C1 [LUSAPERIDONE] | 0.04 | 0.31 |
| – | – | – | – | c1ccc2c(c1)OCC(C1=NCCN1)O2 (stereo not drawn) [IDAZOXAN] | 0.63 | 0.63 |
| 0.617 nM | 479 nM | 2.09 nM | 0.24 nM | Cc1nc2ccc(I)cn2c(=O)c1CCN1CCc2oc3ccccc3c2C1 | 10 | >2.5 |
| 0.708 nM | 115 nM | 2.04 nM | 0.295 nM | COc1cccn2c(=O)c(CCN3CCc4oc5ccccc5c4C3)c(C)nc12 | 0.63 | 0.63 |
| 27.5 nM | – | 79.4 nM | 3.89 nM | Cc1nc2ccccn2c(=O)c1CCN1CCc2oc3ccc(Cl)cc3c2C1 | 10 | >2.5 |
| 1.62 nM | 245 nM | 1.74 nM | 0.692 nM | Cc1nc2c(O)cccn2c(=O)c1CCN1CCc2oc3ccccc3c2C1 | 5 | 2.5 |
| 2.69 nM | 204 nM | 4.17 nM | 2.19 nM | O=c1c(CCN2CCc3oc4ccccc4c3C2)c(Cc2ccccc2)nc2ccccn12 | >10 | >2.5 |
| 1.2 nM | 112 nM | 2.57 nM | 0.447 nM | Cc1ccn2c(=O)c(CCN3CCc4oc5ccccc5c4C3)c(C)nc2c1 | 0.63 | 2.5 |
| 1.29 nM | 288 nM | 1.55 nM | 0.347 nM | Cc1ccc2nc(C)c(CCN3CCc4oc5ccccc5c4C3)c(=O)n2c1 | 0.16 | 0.63 |
| 0.692 nM | 891 nM | 1.35 nM | 0.355 nM | Cc1nc2ccc(Br)cn2c(=O)c1CCN1CCc2oc3ccccc3c2C1 | 0.16 | 2.5 |
| 6.61 nM | 813 nM | 10.7 nM | 10.2 nM | Cc1nc2ccccn2c(=O)c1CCCN1CCc2oc3ccccc3c2C1 | >10 | >2.5 |
| 1.07 nM | 398 nM | 1.48 nM | 0.288 nM | Cc1nc2cccc(C)n2c(=O)c1CCN1CCc2oc3ccccc3c2C1 | 0.63 | 2.5 |
| 14.1 nM | 214 nM | 11.5 nM | 1.74 nM | Cc1nc2ccccn2c(=O)c1CCN1CCc2sc3ccccc3c2C1 | 2.5 | 10 |
| – | 5890 nM | 1.95 nM | 1.17 nM | Cc1nc2c(Cl)cc(C(F)(F)F)cn2c(=O)c1CCN1CCc2oc3ccccc3c2C1 | – | – |
| 0.851 nM | 240 nM | 2.63 nM | 0.339 nM | Cc1cc(C)n2c(=O)c(CCN3CCc4oc5ccccc5c4C3)c(C)nc2c1 | >10 | >2.5 |
| 1.32 nM | 692 nM | 2.14 nM | 0.603 nM | Cc1nc2c(C)cccn2c(=O)c1CCN1CCc2oc3ccccc3c2C1 | 10 | 2.5 |
| – | 2570 nM | – | 0.589 nM | Cc1nc2c(Cl)cc(Cl)cn2c(=O)c1CCN1CCc2oc3ccccc3c2C1 | >10 | >2.5 |
| 57.5 nM | 5250 nM | 195 nM | 3.55 nM | COc1cc2nc(C)c(CCN3CCc4oc5ccccc5c4C3)c(=O)n2cc1OC | >10 | >0.63 |
| 2.24 nM | 282 nM | 4.37 nM | 0.891 nM | Cc1nc2ccccn2c(=O)c1CCN1CCc2oc3c(Cl)cccc3c2C1 | 2.5 | 0.63 |
| 0.724 nM | 724 nM | 0.955 nM | 0.214 nM | Cc1nc2ccc(Cl)cn2c(=O)c1CCN1CCc2oc3ccccc3c2C1 | 0.04 | 0.63 |

| SMILES | IC50 [3] | IC50 [4] | IC50 [5] | IC50 [6] | Activity [1] | Activity [2] |
| --- | --- | --- | --- | --- | --- | --- |
| CN1CCN2c3ncccc3Cc3ccccc3C2C1 (stereo not drawn) [MIRTAZAPINE] | 200 nM | – | – | – | 2.5 | >10 |
